# Source: PubChem BioAssay (several laboratories)
# Compounds with a hit are over-represented: about 2.9% of the library has one in this group of screens.
# MEKK2 WT-MEK5 = modulators of MEK5 binding to wildtype MEKK2, primary screen, biochemical, multiplex bead flow cytometry, Alexa488-MEK5 | Mitogen-activated protein kinase kinase kinase 2 (Homo sapiens), Q9Y2U5 | Alexa488-MEK5 binding to MEKK2 WT; actives lie on both sides | binding response (% of control), % at 10 µM | actives 1.1% (n = 290,000) | AID 1531, 2009; in the data active = binding response below about 67% or above about 130%
# Dynein transport = inhibitors of GR-EGFP nuclear translocation, primary screen, dynein cargo transport inhibitor project, imaging, high-content, 3617.4 mouse cells; test concentration mostly 20 µM; stimulated with dexamethasone, 1 µM; hits give low values; z-score, hits read low; actives 0.47% (n = 220,000);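 active = plate z-score of nuclear minus cytoplasmic receptor signal below a set negative limit, without overly bright fluorescence or cell loss, cut at about -3.5 in these data, passing the limit was not always enough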;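 note: z-score of nuclear minus cytoplasmic ring GR-EGFP intensity difference per well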
#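 Medium: Induction medium lacking tetracycline, stripped serum | Probe or stimulus: 1.0 µM final dexamethasone stimulus | Schedule: 48 h induction, then 1 h compound, then 30 min agonist, 37 °C | Signal: Automated 10x imaging of fixed Hoechst-stained cells | Evaluation: Per-cell GR-EGFP intensity, nucleus versus surrounding cytoplasmic ring, well-averaged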
# MEKK3 PB1 HTS = modulators of MEKK3-MEK5 PB1 binding, primary screen, biochemical, wildtype MEKK3, multiplex bead flow cytometry, Alexa488-MEK5; Mitogen-activated protein kinase kinase kinase 3 (Homo sapiens), Q99759; actives 1.4% (n = 290,000); binding response (% of control), % at 10 µM; bead-based flow cytometry, Alexa488-MEK5 binding to MEKK3; actives lie on both sides; 0 = blocked by unlabeled MEK5, 100 = vehicle;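 active = binding response more than 3 SD above or below the average of its plate-row segment, actives on both sides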;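 note: Alexa488 bead fluorescence after subtracting the streptavidin-only scavenger bead signal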
# Target sequence (Q99759 whole entry, looked up): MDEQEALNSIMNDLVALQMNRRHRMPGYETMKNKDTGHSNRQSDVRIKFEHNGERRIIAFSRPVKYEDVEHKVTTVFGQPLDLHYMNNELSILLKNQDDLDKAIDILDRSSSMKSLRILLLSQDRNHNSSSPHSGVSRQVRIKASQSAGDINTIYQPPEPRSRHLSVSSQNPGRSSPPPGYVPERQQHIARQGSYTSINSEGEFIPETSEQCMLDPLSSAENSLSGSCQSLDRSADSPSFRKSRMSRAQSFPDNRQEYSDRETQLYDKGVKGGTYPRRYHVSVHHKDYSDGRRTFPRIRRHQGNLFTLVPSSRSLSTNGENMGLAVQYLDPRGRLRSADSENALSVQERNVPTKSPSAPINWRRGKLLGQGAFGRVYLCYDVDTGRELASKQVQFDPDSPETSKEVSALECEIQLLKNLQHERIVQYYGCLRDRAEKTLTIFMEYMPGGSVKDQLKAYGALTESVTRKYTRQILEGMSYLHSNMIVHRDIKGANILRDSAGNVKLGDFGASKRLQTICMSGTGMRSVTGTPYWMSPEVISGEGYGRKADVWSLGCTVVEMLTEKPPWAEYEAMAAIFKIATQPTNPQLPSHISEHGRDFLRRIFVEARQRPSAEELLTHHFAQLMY
# ATG4B inhibitor = ATG4B protease inhibitors, primary screen, biochemical, fluorescence, uHTS | Cysteine protease ATG4B (Homo sapiens), Q9Y4P1 | ATG4B cleavage of LC3-PLA2, NBD-HPC fluorescence, 1 h | inhibition, % at 8.33 µM | actives 0.51% (n = 340,000) | AID 504462, 2011; in the data active = inhibition above about 40%
# MEKK2mut PB1 HTS = MEK5 binding signal on mutant MEKK2 PB1, primary screen, biochemical, multiplex bead flow cytometry, Alexa488-MEK5 | Alexa488-MEK5 binding to MEKK2 mutant | percent response, % at 10 µM | actives 0.35% (n = 290,000) | AID 1530, 2009; in the data active = percent response above about 24%, passing the limit was not always enough
# B2AR ag = beta2AR agonists driving receptor internalization, primary screen, cell-based, FAP fluorogen, flow cytometry; Beta-2 adrenergic receptor (Homo sapiens), P07550; Am2.2-beta2AR cells; response, % (test concentration not listed); actives 0.43% (n = 340,000);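 active = response above a set limit, near 3 SD of response in nonfluorescent compounds, cut at about 42% in these data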
# Beta2AR ag CP1 = beta2AR agonists via receptor internalization, confirmation, cell-based, FAP fluorogen, flow cytometry, single point, cherry pick 1; shares compounds with B2AR ag; Am2.2-beta2AR cells, FAP surface receptor; hits give low values; percent response (surface receptor), % at 10 µM; actives 25% (n = 1,100); AID 540358, 2011;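 active = surface receptor percent response at or below 58%, roughly 3 SD from nonfluorescent compounds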
# B2AR FAP counter = fluorescence artifact in beta-2AR agonist FAP counterscreen; shares compounds with B2AR ag; Am2.2 cells, FAP fluorogen flow cytometry; hits give low values; calls only at 10 µM; 1,100 tested, under 10 active; AID 588765;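 active = percent response below a set limit in fluorescence channel 1 and below 50% in channel 8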
# Numbers stand for hits; i = inactive; nt = not tested or not shown.
SMILES,MEKK2 WT-MEK5,Dynein transport,MEKK3 PB1 HTS,ATG4B inhibitor,MEKK2mut PB1 HTS,B2AR ag,Beta2AR ag CP1,B2AR FAP counter
CNC(=S)N(CCO)Cc1cc2cc3c(cc2[nH]c1=O)OCO3,i,nt,i,i,i,i,nt,nt
CCOc1ccccc1NC(=O)CNC(=O)c1nn(-c2ccc(OC)c(OC)c2)c(=O)c2ccccc12,i,nt,i,i,i,i,nt,nt
CN(C)S(=O)(=O)c1ccc2c(c1)C(=NO)c1cc(S(=O)(=O)N(C)C)ccc1-2,i,nt,i,i,i,i,nt,nt
CC1(C)Cc2c(c(-c3ccco3)nc3sc4c(NCCN5CCOCC5)ncnc4c23)CO1,i,i,i,i,i,i,nt,nt
CC(=O)Nc1ccc2c(c1)C(N1CC3CCC(CC3)C1)c1ccccc1-2 (stereo not drawn),nt,nt,nt,i,nt,43,i,i
Cc1ccc(OCc2cc(C(=O)NCc3cnn(-c4cccc(F)c4)c3)no2)cn1,i,nt,i,i,i,97.4,16.0,i
Clc1ccccc1-c1ncnc2ccc(Br)cc12,i,i,i,i,i,96,i,i
CCCc1nc2oc3c(NCC4CCCO4)ncnc3c2c2c1COC(C)(C)C2 (stereo not drawn),i,i,i,i,i,i,nt,nt
CC1CCN(S(=O)(=O)c2ccc(C(=O)Nc3nnc(-c4ccco4)o3)cc2)CC1,i,nt,i,i,i,50.7,i,i
CCOCCCNCc1cc(Cl)cc(Cl)c1OCC,i,i,i,i,i,i,nt,nt
CCOc1ccc(NC(=O)Cn2nnc(-c3ccccc3NC(=O)C3CC3)n2)cc1,i,i,i,i,i,i,i,i
O=C(C(c1ccccc1)c1ccccc1)N1CCN(c2ccccn2)CC1,i,i,i,i,i,113.3,15.6,i
CC(C)(C)C(=O)Nc1ccc(S(=O)(=O)N2CCC(c3nc4ccccc4[nH]3)CC2)cc1,nt,nt,nt,i,nt,i,nt,nt
CCCC[C@@H]1C=C(C(=O)O)[C@H](c2ccc(Cl)c(Cl)c2)N1S(=O)(=O)c1ccc(C)cc1,nt,nt,nt,i,nt,i,nt,nt
N#Cc1ccc(-c2cccnc2)nc1SCc1ccc(Cl)c(Cl)c1,i,i,i,i,i,i,nt,nt
O=[N+]([O-])c1ccc(CSc2nc3ccccc3o2)cc1,i,i,i,i,i,i,nt,nt
COCc1ccc(CN2CCCC(C(=O)Nc3ccc(-c4cccc(OC)c4)cc3)C2)o1 (stereo not drawn),i,nt,i,i,i,i,i,i
CCCc1nc2oc3c(NCCCN(C)C)ncnc3c2c2c1CCCC2,i,i,i,i,i,i,i,i
Cn1c(=O)n(C)c2cc([N+](=O)[O-])c(N3CCN(S(=O)(=O)c4ccc(C(C)(C)C)cc4)CC3)cc21,i,i,i,i,i,48.2,i,i
CCOC(=O)N1CCN(c2ncnc3c2[nH]c2ccc(OC)cc23)CC1,i,i,i,i,i,90.5,i,i
COc1ccccc1CCC(=O)N1CCC(n2nccc2NC(=O)C2CCOC2)CC1 (stereo not drawn),i,nt,i,i,i,i,nt,nt
O=C(Nc1cccc(F)c1)C1CCN(C(=O)c2ccc(Br)cc2)CC1,i,i,i,i,i,i,nt,nt
COc1ccc(C(=O)c2c(C)c3ccccc3n2CC(O)CNC(C)C)cc1 (stereo not drawn),i,i,i,i,i,43.6,i,i
COc1ccc(NC(=O)COC(=O)C2CCC2)cc1Cl,i,nt,i,i,i,i,nt,nt
